Source: PubChem
A selection: hits, their analogues and other compounds. The true share with any hit is near 3.5%.
PGC1a acetyl inh: PGC1a acetylation modulation, inhibitor mode; inhibition, % at 15.6 µM; U2OS PGC1a acetylation, AlphaScreen anti-acetyl-lysine; with virally co-expressed GCN5 acetyltransferase; actives 0.17% (n = 350,000);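 active = every replicate shows inhibition of at least 40%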;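 note: 0% = neutral control wells and 100% = positive control wells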
DENV2 CPE: protects cells from dengue virus 2 cytopathic effect; CPE inhibition, % at 9.99 µM; AID 651640; actives 1.7% (n = 350,000); DENV2-infected cells, cytopathic effect rescue, plate reader; in the data active = CPE inhibition above about 20%, passing the limit was not always enough; tested in BHK-21 cells;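 note: 0% = median of neutral control wells and 100% = median of positive control wells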
FN deposit inh: fibronectin deposition inhibition; actives 0.086% (n = 350,000); AH1F fibroblasts, Alexa488-fibronectin deposition fluorescence, overnight; inhibition, % at 12.6 µM;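 active = mean inhibition across replicates of 30% or more, regardless of how many single replicates reach that level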;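 note: positive control wells lacked labelled fibronectin entirely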
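material = AH1F fibroblast monolayer depositing Alexa488-labelled fibronectin into matrix | amount = 10000 AH1F cells/well | buffer or medium = DMEM plus 2% serum, read in PBS | incubation = 1 h cell adhesion before compound, then overnight fibronectin incubation | detection = fluorescence at 485 nm excitation, 525 nm emission | evaluation = percent inhibition as loss of matrix-bound fibronectin fluorescence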
PglD inh: PglD (C. jejuni) enzyme inhibition | purified PglD enzyme, DTNB colorimetric CoA detection | inhibition, % at 12.5 µM | actives 0.098% (n = 360,000) | AID 602405; in the data active = inhibition above about 16%, passing the limit was not always enough
Ecoli rRNA inh: selective bacterial rRNA inhibition in E. coli. actives 1.6% (n = 350,000). E. coli WT GFP vs humanized-ribosome RFP mutants, fluorescence, 24 h; hits give low values; DMSO median 0, no signal -100. GFP signal change (wild-type ribosome), % (test concentration not listed);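 active = significant combined selectivity score with lowered wild-type GFP, culture density cut under 30%, mutant RFP and density less affected; inactive = any of these conditions unmet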
Env fusion inh: blocks HIV Env-driven cell-cell fusion; HeLa-JRFL Env/CEM21 cell fusion, luciferase; inhibition, % at 12.3 µM; actives 1.1% (n = 360,000);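 active = mean replicate inhibition score of at least 50 and every replicate individually at or above 50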;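 note: 0% = plate neutral controls and 100% = maraviroc near 300 nM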
Active calls of the source: *; ? = inconclusive; . = no result shown; ! = not active in a repeat; [ ] = remark or other dose.

SMILES	PGC1a acetyl inh	DENV2 CPE	FN deposit inh	PglD inh	Ecoli rRNA inh	Env fusion inh
COc1ccc(S(=O)(=O)N(C)C[C@@H]2Oc3ccc(NC(=O)c4ccncc4)cc3CC(=O)N([C@H](C)CO)C[C@H]2C)cc1	-2.4	4.0	2.1	-1.6	-2.4	-12.0[16.7 µM]
CNC[C@@H]1Oc2cc(-c3cccnc3)ccc2S(=O)(=O)N([C@H](C)CO)C[C@H]1C	8.0	-3.6	.	1.3	1.3	-5.8[16.7 µM]
C[C@@H]1CN([C@H](C)CO)C(=O)Cc2cc(NC(=O)CCCCCC(=O)Nc3ccccc3N)ccc2O[C@@H]1CN(C)Cc1ccc(Oc2ccccc2)cc1	1.6	-8.0	.	1.7	-4.4	56.1*[16.7 µM]
CCC(=O)N1[C@@H](CO)[C@@H](c2ccccc2)C12CN(Cc1cc(F)ccc1F)C2	-3.6	-10.5	.	.	-2.2	.
CCN(CC)CCn1c(=N)n(CCOc2ccccc2)c2ccccc21	-15.4	.	7.6	0.0	1.1	56.2*
O=C([C@H]1[C@H](CO)[C@H]2Cn3c(cccc3=O)[C@@H]1N2Cc1cccc(Cl)c1)N1CCCCC1	.	33.8*	.	2.8	-5.4	.
C/C=C/c1ccccc1[C@@H]1[C@H](C#N)N(C(=O)CN2CCOCC2)[C@H]1CO	-1.1	1.9	-10.0	.	5.5	.
C[C@@H]1CN([C@H](C)CO)C(=O)c2cc(NS(=O)(=O)c3cccs3)ccc2O[C@@H]1CN(C)C(=O)NC1CCCCC1	6.0	0.2	-4.3	1.2	-2.6	.
COc1cccc(-c2ccc3c(c2)[C@H]2[C@H](CCN2C(=O)Nc2ccccc2OC)[C@H](CO)N3C)c1	5.7	15.5	-22.4	-3.1	0.1	.
COc1ccc2c3c([nH]c2c1)[C@H](CO)N(S(C)(=O)=O)CC31CCN(CC2CCCC2)CC1	-1.5	28.4*	9.8	.	1.9	.
Cc1ccnc(SCc2cn3c(C)cccc3n2)n1	.	-1.7	.	.	-9.7	-7.3
C=CC[C@@H](CC(=O)N(CCO)Cc1ccccc1)C(=O)N[C@@H](COC(=O)[C@@H](CC=C)Cc1ccc(F)cc1)Cc1ccccc1	-4.8	-10.7	5.8	11.0	15.1	95.0*
COc1ccc(C2CN=NC23CCCc2ccccc2C3=O)cc1 (centres undefined)	-16.5	.	1.4	-3.1	.	-6.1
Cc1ccc(S(=O)(=O)Nc2ccc3c(c2)C(=O)N([C@H](C)CO)C[C@H](C)[C@H](CN(C)C(=O)NC(C)C)O3)cc1	-2.7	-2.7	.	2.4	5.7	5.1[16.7 µM]
Cc1ccc(CNCc2cc(Cl)ccc2O)cc1	16.0	87.6*	9.2	4.2	-3.5	10.0
O=C(/C=C/c1ccco1)Nc1sc2c(c1C(=O)O)CCC2	4.2	-5.6	.	.	-23.8*	.
Cc1ccc(S(=O)(=O)N[C@H]2CC[C@@H](CCn3cc(C4CC4)nn3)O[C@@H]2CO)cc1	10.4	0.6	-14.9	7.8	-1.7	23.5[16.7 µM]
COc1ccc(Cc2nn3c(-c4ccccc4Br)nnc3s2)cc1	14.4	.	.	-4.3	-13.5	.
C[C@@H]1CN([C@@H](C)CO)C(=O)Cc2cc(NC(=O)Cn3cnnn3)ccc2O[C@@H]1CN(C)Cc1ccc(Cl)c(Cl)c1	3.8	8.8	-2.3	-7.0	-1.9	.
O=C(CCCN1C(=O)/C(=C\c2cccs2)SC1=S)Nc1cccnc1	-1.9	29.7*	16.0	3.6	-1.3	.
C[C@@H]1CN([C@@H](C)CO)C(=O)Cc2cc(N(C)C)ccc2O[C@@H]1CN(C)C(=O)Nc1cccc2ccccc12	1.8	4.0	.	0.4	3.2	?
O=C(C1CCCCC1)N1CC(=O)N2[C@H](CO)[C@H](c3ccc(C#CCc4ccccc4)cc3)[C@H]2C1	-14.6	25.1*	.	.	-35.5	.
O=P(OC1CCCCC1)(OC1CCCCC1)C(O)c1ccccc1 (centres undefined)	4.9	.	3.3	-2.8	.	60.8*
C[C@H]1CN([C@@H](C)CO)C(=O)c2c(c3ccccc3n2C)-c2ccccc2CO[C@@H]1CN(C)Cc1ccc(F)cc1	.	16.0	-2.4	.	-34.6	.
COc1ccc(S(=O)(=O)N(C)C[C@H]2Oc3ncc(-c4ccncc4)cc3C(=O)N([C@@H](C)CO)C[C@H]2C)cc1	2.0	-3.2	1.8	1.4	5.8	-8.4[16.7 µM]
SMILES	PGC1a acetyl inh	DENV2 CPE	FN deposit inh	PglD inh	Ecoli rRNA inh	Env fusion inh
CN(C)c1ccc(Sc2ccc3nc(N)nc(N)c3c2)cc1	45.8*	-8.2	-1.2	2.0	-58.7	27.9
CCC(=O)N1CCCCN2[C@H](C1)[C@H](c1ccc(-c3cccnc3)cc1)[C@@H]2CO	-8.4	37.7*	.	-2.3	2.8	.
COC(=O)c1c(NC(=O)CN2CCC3(O)CCCCC3C2c2ccc(OC)cc2OC)sc(C)c1C (centres undefined)	.	4.0	5.2	.	.	66.1*
CC(=O)N(C)C[C@H]1Oc2ncc(-c3ccccc3C)cc2C(=O)N([C@@H](C)CO)C[C@@H]1C	12.2	-3.7	-3.7	0.0	3.2	-1.9[16.7 µM]
C[C@@H]1CN([C@@H](C)CO)C(=O)c2cc(C3=CCCCC3)cnc2O[C@H]1CN(C)Cc1cccnc1	-7.5	11.7	-8.9	-2.6	-1.5	-14.6[16.7 µM]
CN(C)c1ccc(NC(=O)Nc2ccc3c(c2)c(=O)n(C)n3-c2ccccc2)cc1	8.0	-4.4	.	6.3	-1.3	-23.8
C[C@@H]1CCCCO[C@H](CN(C)C(=O)Nc2ccccc2)[C@@H](C)CN([C@H](C)CO)C(=O)c2cc(NC(=O)Nc3ccc(C(F)(F)F)cc3)ccc2O1	9.4	8.6	.	.	0.8	.
COc1cccc(C(=O)NC(=S)Nc2ccc(Cl)c(C(=O)O)c2)c1	3.9	.	.	0.5	.	.
COc1ccc2c3c([nH]c2c1)[C@@H](CO)N(C(=O)Nc1c(C)noc1C)CC31CCN(CC2CCCCC2)CC1	.	.	.	.	-0.8	.
Cc1oc(/N=C/c2ccccc2)c(C#N)c1C	.	22.5*	8.6	0.2	31.1	6.4
CCN(C(=O)CN1CCN(c2ccccc2O)CC1)c1c(N)n(Cc2ccccc2)c(=O)[nH]c1=O	50.3*	.	.	.	.	.
CN(C[C@H]1N[C@@H](CO)[C@@H]1c1ccc(C2=CCCC2)cc1)C(=O)c1cccc(F)c1	76.2*	-8.7	-34.3	-0.2	-6.7	.
CNc1nc2c(c(=O)n(C)c(=O)n2C)n1CCCc1ccccc1	-2.4	-1.3	-13.2	-5.8	1.3	8.2
